Screening results from PubChem BioAssay.
PGC1a acetyl inh: PGC1a acetylation modulation, inhibitor mode | U2OS PGC1a acetylation, AlphaScreen anti-acetyl-lysine; with virally co-expressed GCN5 acetyltransferase | inhibition, % at 15.6 µM | hit rate 0.17% among 350,000 | AID 651687;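 active means every replicate shows inhibition of at least 40%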;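 further: 0% = neutral control wells and 100% = positive control wells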
PAX8 inh HTS: lowers PAX8-driven luciferase in RMG-I cells. RMG-I TPO-luciferase reporter, SteadyGlo, 24 h. inhibition, % at 12.6 µM. hit rate 1.2% among 360,000;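 active means mean replicate inhibition at least 60% with every replicate also reaching 60%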;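 further: luciferase light reporting Pax8 driven TPO promoter activity; plate controls were median of neutral control wells for no effect and mitoxantrone controls for full effect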
FN deposition inh: fibronectin deposition inhibition. AH1F fibroblasts, Alexa488-fibronectin deposition fluorescence, overnight. hit rate 0.086% among 350,000. inhibition, % at 12.6 µM;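 active means mean inhibition across replicates of 30% or more, regardless of how many single replicates reach that level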;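 further: positive control wells lacked labelled fibronectin entirely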
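Assay system: AH1F fibroblasts / Quantity: 10000 cells per well / Medium: DMEM plus 2% serum, read in PBS / Reagent: labelled fibronectin 24 nM / Dosing: single dose, pinned / Times: 1 h cell attachment, overnight exposure to compound and label / Signal: fluorescence, ex 485 nm, em 525 nm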
Env fusion inh: inhibitors of HIV Env-mediated cell fusion. HeLa-JRFL Env/CEM21 cell fusion, luciferase. inhibition, % at 12.3 µM. hit rate 1.1% among 360,000. AID 651610;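 active means mean replicate inhibition score of at least 50 and every replicate individually at or above 50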;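 further: 0% = plate neutral controls and 100% = maraviroc near 300 nM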
F508del corr: CFTR F508del correction in bronchial cells; CFBE cells, YFP halide quenching; stimulated with forskolin plus potentiator P3; % fluorescence drop versus neutral controls; activity (quench increase), % at 7.58 µM; hit rate 0.36% among 350,000;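 active means mean added fluorescence quench of at least 8% versus neutral control, with both replicates also reaching 8%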;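 further: cells transiently co-express mutant CFTR-F508del with the halide-sensitive YFP; corrector assay measuring rescue of mutant channel to the surface after 24 h compound exposure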
EWS-Fli block: inhibitors of EWS/Fli oncoprotein transcriptional activity. A673 NR0B1-luciferase reporter, viability-normalised. inhibition, % at 12.6 µM. hit rate 0.67% among 350,000. AID 651661;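 active means mean inhibition of at least 50% after viability correction, with every replicate also passing that limit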;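 further: firefly luciferase signal divided by Alamar Blue viability fluorescence both relative to DMSO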
* hit, by the source's call; [ ] = another dose, or the depositor's remark. This is a sample that favours compounds with a hit; in the whole collection about 2.3% have one here.

What do the screens show for `COc1ccc(C(CCNCc2ccc(OC(C)C)cc2)c2ccccc2OC)cc1` (stereo not drawn)?
PGC1a acetyl inh: -16; PAX8 inh HTS: 15; FN deposition inh: -4; Env fusion inh: 3; F508del corr: -2; EWS-Fli block: 58*

Results for COc1ccc2c3c(n(C)c2c1)[C@H](CO)N(C)CC31CCN(S(=O)(=O)c2cccs2)CC1 ?
PGC1a acetyl inh: 11; F508del corr: 2; EWS-Fli block: 0

What do the screens show for `CC1(Cc2ccccc2Cl)C(=O)Nc2c(Cl)cccc21` (stereo not drawn)?
PGC1a acetyl inh: -27; FN deposition inh: 0; Env fusion inh: 4; F508del corr: -5; EWS-Fli block: -4

How did CO[C@@H]1CN(C)C(=O)c2ccc(NC(=O)c3nc4ccccc4s3)cc2OC[C@@H](C)N(Cc2cncnc2)C[C@@H]1C do in these assays?
FN deposition inh: 4

How did C[C@H]1CN([C@@H](C)CO)C(=O)c2cccc(NC(=O)CCCCCC(=O)Nc3ccccc3N)c2O[C@@H]1CN(C)Cc1ccc(Cl)c(Cl)c1 do in these assays?
PGC1a acetyl inh: -39; PAX8 inh HTS: 65*; FN deposition inh: -8; F508del corr: 5

How did C[C@H]1CN([C@@H](C)CO)C(=O)c2cccc(NC(=O)CCCCCC(=O)Nc3ccccc3N)c2O[C@H]1CN(C)Cc1ccc(Oc2ccccc2)cc1 do in these assays?
PGC1a acetyl inh: 6; PAX8 inh HTS: 23; F508del corr: -3; EWS-Fli block: 30

What do the screens show for `COc1ccc(OCC(=O)Nc2cc(-c3nn(C)c(=O)c4ccccc34)ccc2OC)cc1`?
PGC1a acetyl inh: -17; PAX8 inh HTS: 33; FN deposition inh: 14; Env fusion inh: 86*

How did CCC(=O)N1CCC2(CC1)CN(Cc1ccc3c(c1)OCO3)[C@@H](CO)c1c2c2ccc(OC)cc2n1C do in these assays?
PGC1a acetyl inh: -4; F508del corr: -2; EWS-Fli block: -13

How did Cc1ccccc1CN1C(=O)c2ccccc2C1c1nnnn1-c1ccc2c(c1)OCCO2 (stereo not drawn) do in these assays?
PAX8 inh HTS: 25; FN deposition inh: -3; Env fusion inh: -159; F508del corr: 5; EWS-Fli block: 61*

What do the screens show for `Cc1ccc(-c2ccc(/C=N/NC(=O)Cc3nnc(N)s3)o2)cc1Cl`?
PGC1a acetyl inh: inconclusive; PAX8 inh HTS: -7; FN deposition inh: -16; Env fusion inh: -18; F508del corr: -2; EWS-Fli block: -8

Results for CCCCOc1ccc(S(=O)(=O)Nc2cccnc2)cc1 ?
PGC1a acetyl inh: 4; FN deposition inh: 15; Env fusion inh: 69*

How did Cc1c(N/N=C(\C#N)C(=O)c2ccc(Cl)cc2)c(=O)n(-c2ccccc2)n1C do in these assays?
PAX8 inh HTS: 64*; FN deposition inh: 15; Env fusion inh: 32

What do the screens show for `C/C1=C\CCC2C(/C=C(\C)CC1)OC(=O)C2CN1CCCCC1` (stereo not drawn)?
PGC1a acetyl inh: 0; PAX8 inh HTS: 68*; FN deposition inh: -8; Env fusion inh: 11; F508del corr: -3; EWS-Fli block: -9

How did COc1ccc(C(=O)NCCC2=CCCCC2)cc1 do in these assays?
PGC1a acetyl inh: 0; PAX8 inh HTS: -24; FN deposition inh: 1; Env fusion inh: 4

How did Cc1ccc(NC(=O)c2nc(S(=O)(=O)Cc3ccccc3C)ncc2Cl)cc1C do in these assays?
PAX8 inh HTS: 10; FN deposition inh: 20; Env fusion inh: 24; F508del corr: -3

What do the screens show for `CCC(=O)N1CCC2(CC1)CN(Cc1ccccn1)[C@H](CO)c1[nH]c3cc(OC)ccc3c12`?
PGC1a acetyl inh: 3; PAX8 inh HTS: -3; F508del corr: 2; EWS-Fli block: -5

Results for O=C(Cc1ccc(Cl)cc1Cl)Nc1ccncc1Cl ?
FN deposition inh: -7; F508del corr: 2; EWS-Fli block: 11

Results for O=C1C(Cl)=C(Nc2ccc(O)cc2)C(=O)c2ccccc21 ?
PAX8 inh HTS: 49; FN deposition inh: 20; Env fusion inh: -27; F508del corr: -10; EWS-Fli block: 57*

Results for CNC[C@@H]1OCCCC[C@H](C)Oc2ccc(NS(=O)(=O)c3ccc(C)cc3)cc2C(=O)N([C@H](C)CO)C[C@H]1C ?
PGC1a acetyl inh: -36; PAX8 inh HTS: 3; FN deposition inh: -1; Env fusion inh: 15[16.7 µM]; F508del corr: -1; EWS-Fli block: -25

Results for O=C(c1ccc(CS(=O)c2ccccc2Cl)o1)N1CCN(c2ccccc2)CC1 (stereo not drawn) ?
PAX8 inh HTS: 12; FN deposition inh: -1; Env fusion inh: -233; F508del corr: 6; EWS-Fli block: 56*

What do the screens show for `C[C@@H]1CN([C@@H](C)CO)C(=O)Cc2cc(NS(C)(=O)=O)ccc2O[C@H]1CN(C)C(=O)Nc1ccc2c(c1)OCO2`?
PGC1a acetyl inh: 0; PAX8 inh HTS: -12; Env fusion inh: 4[16.7 µM]; F508del corr: 1; EWS-Fli block: -7

How did Cc1ccccc1CC1(C)C(=O)Nc2ccc(S(=O)(=O)NC3CCCCC3)cc21 (stereo not drawn) do in these assays?
PAX8 inh HTS: 13; FN deposition inh: -6; Env fusion inh: 17; F508del corr: -3; EWS-Fli block: -5

How did COc1ccc(/C=N/Nc2cc(N3CCCC3)nc(N3CCCC3)n2)cc1 do in these assays?
PAX8 inh HTS: 68*; FN deposition inh: 17; Env fusion inh: 5; F508del corr: 5; EWS-Fli block: 6

How did COc1ccc(C2=Nn3c(nnc3-c3ccccc3OC)SC2)cc1OC1CCOC1 (stereo not drawn) do in these assays?
PAX8 inh HTS: 68*; FN deposition inh: -18; Env fusion inh: -242; F508del corr: 9.7*; EWS-Fli block: 36

What do the screens show for `C[C@H](CO)N1C[C@H](C)[C@H](CN(C)C(=O)N[C@H](C)c2ccccc2)OCc2ccccc2-c2c(n(C)c3ccccc23)C1=O`?
PGC1a acetyl inh: 10; PAX8 inh HTS: -7; FN deposition inh: -2; Env fusion inh: 75*; F508del corr: 0; EWS-Fli block: -1

How did COc1cccc(F)c1C(C[N+](=O)[O-])c1c(N)n(C)c(=O)n(C)c1=O (stereo not drawn) do in these assays?
PGC1a acetyl inh: 7; PAX8 inh HTS: 100*; FN deposition inh: 5; Env fusion inh: -44; F508del corr: -5; EWS-Fli block: 36

What do the screens show for `CN(C)CCCNC(=O)C[C@H]1CC[C@H](NC(=O)Cc2cccnc2)[C@@H](CO)O1`?
PGC1a acetyl inh: -6; PAX8 inh HTS: 12; FN deposition inh: 4; Env fusion inh: -6[16.7 µM]; F508del corr: -1; EWS-Fli block: 0

Results for CC(=O)N1C[C@@H]2[C@H](c3ccccc31)[C@H](CO)N2C(=O)c1ccc(F)cc1 ?
PGC1a acetyl inh: 7; PAX8 inh HTS: -8; F508del corr: -1; EWS-Fli block: 1
